Assay results from ChEMBL document CHEMBL4118248, “Small Molecule Proprotein Convertase Subtilisin/Kexin Type 9 (PCSK9) Inhibitors: Hit to Lead Optimization of Systemic Agents” (J Med Chem, 2018).

Tests used:
[1] = molecular target: 80S Ribosome; assay: Binding affinity to 80S ribosome in human HuH7 cells assessed as inhibition of PCSK9 mRNA translation after overnight incubation by ELISA; type: cell-based; settings: huh-7
In short: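 Huh7 cells kept in high-glucose DMEM, 10% BSA-free FBS, 2 mM L-glutamine, pen/strep at 37 °C, 5% CO2. Plated 7,500/well with compound or vehicle and incubated overnight (16-20 h). Secreted PCSK9 in the medium read by AlphaLISA: two antibodies to different mature-PCSK9 epitopes, biotinylated antibody 3 nM final, acceptor beads 10 µg/mL, 0.5 h rt; streptavidin donor beads 40 µg/mL, 1 h rt.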

[2] = system: Rattus norvegicus; assay: Toxicity in Crl:CD(SD) rat assessed as decrease in proliferating erythroid cells at 50 mg/kg/day, po daily via gavage for 14 days measured on day 15 post last dose relative to control; type: organism-based; design: scale not given: the % may be the effect or the level left; settings: in vivo, 336 h
[3] = system: IEC-6; assay: Cytotoxicity against rat IEC-6 cells assessed as reduction in cell viability after 3 days by CellTiter-Glo assay; type: cell-based; settings: IEC-6, 72 h
In short: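 Rat intestinal epithelial IEC-6 cells; viability read by CellTiter-Glo ATP luminescence.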

[4] = molecular target: Cytochrome P450 3A4 (Homo sapiens, UniProt P08684); assay: Inhibition of CYP3A4 (unknown origin); type: ADME
Chain of Cytochrome P450 3A4 (P08684 whole entry): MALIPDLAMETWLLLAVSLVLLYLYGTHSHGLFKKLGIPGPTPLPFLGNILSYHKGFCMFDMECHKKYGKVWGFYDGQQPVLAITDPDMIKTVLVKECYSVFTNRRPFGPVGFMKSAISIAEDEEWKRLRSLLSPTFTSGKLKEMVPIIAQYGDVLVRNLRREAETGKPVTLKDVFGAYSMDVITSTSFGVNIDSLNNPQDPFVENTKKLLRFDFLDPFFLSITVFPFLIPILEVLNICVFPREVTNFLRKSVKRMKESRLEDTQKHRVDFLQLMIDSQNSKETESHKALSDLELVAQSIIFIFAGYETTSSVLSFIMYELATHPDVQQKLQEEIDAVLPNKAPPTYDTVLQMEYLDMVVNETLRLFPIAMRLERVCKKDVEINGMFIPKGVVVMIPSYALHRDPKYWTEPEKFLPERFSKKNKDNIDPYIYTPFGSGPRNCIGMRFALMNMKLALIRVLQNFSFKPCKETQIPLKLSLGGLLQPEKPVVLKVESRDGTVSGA
In short: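 Inhibition of CYP1A2, 2D6, 2C9 and 3A4 reported as IC50, or as percent inhibition at 3 µM.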

[5] = system: Bone marrow cell; assay: Cytotoxicity against rat bone marrow cells assessed as reduction in cell viability after 72 hrs by CellTiter-Glo assay; type: cell-based
[6] = system: Rattus norvegicus; assay: Toxicity in Crl:CD(SD) rat assessed as decrease in total nucleated cell count at 50 mg/kg/day, po daily via gavage for 14 days measured on day 15 post last dose relative to control; type: organism-based; design: scale not given: the % may be the effect or the level left; settings: in vivo, 336 h
[7] = system: Rattus norvegicus; assay: Toxicity in Crl:CD(SD) rat assessed as single cell necrosis in crypt cells in ileum at 50 mg/kg/day, po daily via gavage for 14 days measured on day 15 post last dose; type: organism-based; settings: in vivo, 336 h
[8] = Total Cmax in Crl:CD(SD) rat at 15 mg/kg/day, po daily via gavage for 14 days measured on day 14 post last dose up to 24 hrs; type: ADME, organism-based; design: dose 15 mg/kg/day, route oral; settings: in vivo
[9] = system: Rattus norvegicus; assay: Toxicity in Crl:CD(SD) rat assessed as decrease in B cells at 50 mg/kg/day, po daily via gavage for 14 days measured on day 15 post last dose relative to control; type: organism-based; design: scale not given: the % may be the effect or the level left; settings: in vivo, 336 h

Compound: O=C(c1ccc(-n2nnc3cccnc32)cc1)N(c1ncccc1Cl)[C@@H]1CCCNC1
- IC50 [1]: 820 nM
- Activity [2]: 32.9%
- IC50 [3]: > 20000 nM
- IC50 [4]: > 30000 nM
- IC50 [5]: 1200 to 2900 nM
- Activity [6]: 30%
- Activity [7]: Toxic
- Cmax [8]: 1640 ng/mL
- Activity [9]: 58%
